This passage reports Activity results from ChEMBL document CHEMBL1773040, “Briarane diterpenes diminish COX-2 expression in human colon adenocarcinoma cells” (2011).

Assay [1] concerns Caco-2. As to the kind of experiment: Cytotoxicity against human Caco2 cells assessed as decrease in cell viability at 15 uM after 24 hrs by trypan blue exclusion assay. Type of assay: functional. In short, it runs like this:
(§1)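 Caco-2 cells kept in MEM with 10% heat-inactivated FBS, penicillin G and streptomycin at 37 C, 5% CO2. Compounds given from a 5 mg/mL DMSO stock; exponentially growing cells seeded in complete medium with compound for 24 h. Floating and adherent cells pooled, mixed with 0.4% trypan blue, and stained/unstained cells counted by hemacytometer. Each experiment run three times.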

Assay [2] has as its system RAW264.7. As to the kind of experiment: Decrease in PMA-induced COX-2 mRNA expression in mouse RAW264.7 cells at 5 to 15 uM after 24 hrs by PCR analysis. Type of assay: functional, cell-based. In short, it runs like this:
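RAW 264.7 monolayers stimulated with PMA and co-incubated with compound (0–15 μM) for 24 h. Total RNA isolated; equal RNA amounts reverse-transcribed to cDNA. COX-2 fragments amplified by PCR: 94 C 3 min, then 35 cycles of 94 C 30 s, 56 C 1 min, 78 C 30 s. GAPDH served as reference.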

The subject of assay [3] is Caco-2. As to the kind of experiment: Cytotoxicity against human Caco2 cells assessed as decrease in cell viability at 5 to 30 uM after 24 hrs by trypan blue exclusion assay. In kind it is functional, cell-based. In short, it runs like this: as §1
For assay [4], the system named is Caco-2. As to the kind of experiment: Decrease in PMA-induced COX-2 mRNA expression in human Caco2 cells at 10 to 15 uM after 24 hrs by PCR analysis. In kind it is functional, cell-based.
Assay [5] deals with Caco-2. As to the kind of experiment: Cytotoxicity against human Caco2 cells assessed as decrease in cell viability at 30 uM after 24 hrs by trypan blue exclusion assay. In kind it is functional. In short, it runs like this: as §1
Assay [6] has as its system Caco-2. As to the kind of experiment: Cytotoxicity against human Caco2 cells assessed as decrease in cell viability at 20 uM after 24 hrs by trypan blue exclusion assay. Type of assay: functional. In short, it runs like this:
as §1

For assay [7], the system named is Caco-2. As to the kind of experiment: Decrease in PMA-induced COX-2 mRNA expression in human Caco2 cells at 5 to 15 uM after 24 hrs by PCR analysis. In kind it is functional, cell-based.

Activity calls are given as the source filed them. The calls are words filed in the database; no cut-off is given here.

For the molecule `CCCCCCCC(=O)O[C@@H]1C[C@H](O)[C@@]2(C)C=C[C@@H](OC(C)=O)[C@@](C)(O)[C@@H]2[C@H](OC(C)=O)[C@]23O[C@@]2(C)C(=O)O[C@H]3/C=C\1C` [BRIALALEPOLIDE C], the values for the Activity in assay [1], in assay [3] and in assay [5] were 50%, “Dose-dependent effect” and 75%, respectively. For the same molecule, the result in assay [2] and in assay [4] was Active.

Take `CCCCCC(=O)O[C@@H]1C[C@H](O)[C@@]2(C)C=C[C@@H](OC(C)=O)[C@@](C)(O)[C@@H]2[C@H](OC(C)=O)[C@]23O[C@@]2(C)C(=O)O[C@H]3/C=C\1C` [BRIALALEPOLIDE B]: the result in assay [2] and in assay [4] was Active. Moreover, the results for the Activity entry in assay [3] and in assay [6] were “Dose-dependent effect” and 50%, respectively.

For `CC(=O)O[C@@H]1C[C@H](O)[C@@]2(C)C=C[C@@H](OC(C)=O)[C@@](C)(O)[C@@H]2[C@H](OC(C)=O)[C@]23O[C@@]2(C)C(=O)O[C@H]3/C=C\1C` [BRIALALEPOLIDE A], the outcome in assay [7] and in assay [2] was inactive. Also, the Activity entry in assay [3] was “Dose-dependent effect”; in assay [5], 50%.
